In ChEMBL document CHEMBL4613215, “Structure-Activity Relationships for a Series of (Bis(4-fluorophenyl)methyl)sulfinyl Alkyl Alicyclic Amines at the Dopamine Transporter: Functionalizing the Terminal Nitrogen Affects Affinity, Selectivity, and Metabolic Stability” (J Med Chem, 2020):

What was measured:
[1] = molecular target: Sodium-dependent dopamine transporter (Rattus norvegicus, UniProt P23977); assay: Displacement of [3H]WIN35428 from DAT in Sprague-Dawley rat striatum membranes incubated for 120 mins by microbeta scintillation counting method; type: cell membranes, Membrane
Sodium-dependent dopamine transporter (Rattus norvegicus, UniProt P23977), sequence (P23977 whole entry): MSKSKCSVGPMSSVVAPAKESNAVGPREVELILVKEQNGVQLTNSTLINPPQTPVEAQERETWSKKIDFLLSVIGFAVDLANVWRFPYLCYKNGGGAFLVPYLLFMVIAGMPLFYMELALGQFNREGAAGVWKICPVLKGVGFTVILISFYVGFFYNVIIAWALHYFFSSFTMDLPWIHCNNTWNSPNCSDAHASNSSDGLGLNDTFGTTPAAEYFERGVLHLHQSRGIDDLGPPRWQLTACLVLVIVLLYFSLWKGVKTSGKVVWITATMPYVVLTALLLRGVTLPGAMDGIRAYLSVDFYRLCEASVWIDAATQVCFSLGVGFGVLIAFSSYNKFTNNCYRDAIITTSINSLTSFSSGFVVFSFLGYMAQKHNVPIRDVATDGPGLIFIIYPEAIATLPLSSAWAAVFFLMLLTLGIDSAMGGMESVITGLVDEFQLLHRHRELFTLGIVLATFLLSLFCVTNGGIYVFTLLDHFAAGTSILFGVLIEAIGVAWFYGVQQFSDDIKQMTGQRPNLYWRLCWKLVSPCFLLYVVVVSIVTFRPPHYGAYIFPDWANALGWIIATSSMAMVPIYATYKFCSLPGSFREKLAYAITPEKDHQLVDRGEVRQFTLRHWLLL

[2] = molecular target: Sigma non-opioid intracellular receptor 1 (Cavia porcellus, UniProt Q60492); assay: Displacement of [3H]-(+)-pentazocine from Sigma1 receptor in guinea pig cortex membranes incubated for 120 mins by microbeta scintillation counting method; type: cell membranes
Sigma non-opioid intracellular receptor 1, sequence (Q60492 whole entry): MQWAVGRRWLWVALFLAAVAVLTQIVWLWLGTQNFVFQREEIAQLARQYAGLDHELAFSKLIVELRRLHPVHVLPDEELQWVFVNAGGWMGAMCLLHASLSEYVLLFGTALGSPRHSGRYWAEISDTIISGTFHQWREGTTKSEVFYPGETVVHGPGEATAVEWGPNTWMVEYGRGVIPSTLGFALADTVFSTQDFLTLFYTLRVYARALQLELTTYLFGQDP

[3] = Half life in human liver microsomes at 10 uM after 60 mins in presence of NADPH by LC-MS/MS analysis; type: ADME, Microsome; settings: for half-life at 10 µM: liver microsomes
[4] = Stability in mouse liver microsomes assessed as parent compound remaining at 10 uM after 60 mins in presence of NADPH by LC-MS/MS analysis; type: ADME, Microsome; settings: read-out: Stability
[5] = Stability in human liver microsomes assessed as parent compound remaining at 10 uM after 60 mins in presence of NADPH by LC-MS/MS analysis; type: ADME, Microsome; settings: read-out: Stability
[6] = molecular target: Sodium-dependent serotonin transporter (Rattus norvegicus, UniProt P31652); assay: Displacement of [3H]citalopram from SERT in Sprague-Dawley rat midbrain membranes incubated for 60 mins by microbeta scintillation counting method; type: cell membranes, Membrane
Sodium-dependent serotonin transporter, sequence (P31652 whole entry): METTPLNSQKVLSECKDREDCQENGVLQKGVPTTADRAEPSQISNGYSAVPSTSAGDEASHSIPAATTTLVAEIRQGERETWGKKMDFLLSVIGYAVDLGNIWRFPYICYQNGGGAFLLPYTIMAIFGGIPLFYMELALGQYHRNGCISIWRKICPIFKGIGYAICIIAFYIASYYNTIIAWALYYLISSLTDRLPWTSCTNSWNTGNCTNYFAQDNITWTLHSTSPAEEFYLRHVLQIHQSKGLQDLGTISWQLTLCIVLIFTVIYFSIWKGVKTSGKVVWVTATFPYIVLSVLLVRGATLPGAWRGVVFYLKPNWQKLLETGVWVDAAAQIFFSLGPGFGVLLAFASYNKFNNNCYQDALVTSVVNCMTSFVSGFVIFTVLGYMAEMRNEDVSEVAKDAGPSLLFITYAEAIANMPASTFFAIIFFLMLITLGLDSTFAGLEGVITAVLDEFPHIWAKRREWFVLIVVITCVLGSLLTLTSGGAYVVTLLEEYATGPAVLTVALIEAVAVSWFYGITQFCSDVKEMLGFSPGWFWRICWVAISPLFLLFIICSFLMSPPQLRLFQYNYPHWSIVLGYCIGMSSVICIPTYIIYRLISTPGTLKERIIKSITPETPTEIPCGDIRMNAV

[7] = Effect on locomotor activity in mouse assessed as increase in total ambulations at 1 to 10 mg/kg, ip measured during 30 mins of 2 hrs test by open field test; type: ADME, organism-based; settings: in vivo
How it was run: (§1)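 Mice acclimatized ~2 h, injected i.p. then placed immediately in open-field chambers with infrared beam arrays; beam breaks over 2 h converted to distance; maximum distance per 30 min reported; n=6 per group, each mouse used once; two-way ANOVA (Drug, Dose) with Tukey post-hoc versus vehicle.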

[8] = species: Homo sapiens; assay: Selectivity ratio of Ki for displacement of [3H]WIN35428 from DAT Y156F mutant (unknown origin) transiently expressed in COS7 cells to Ki for displacement of [3H]WIN35428 from DAT (unknown origin) transiently expressed in COS7 cells; type: cell-based
[9] = species: Rattus norvegicus; assay: Selectivity ratio of Ki for displacement of [3H]citalopram from in SERT Sprague-Dawley rat midbrain membranes to Ki for displacement of [3H]WIN 35428 from DAT in Sprague-Dawley rat striatum membranes
[10] = molecular target: T1, Sodium-dependent dopamine transporter (Homo sapiens, UniProt Q01959); assay: Inhibition of human DAT transiently expressed in COS7 cells assessed as reduction in [3H]-DA uptake measured after 5 mins by beta-scintillation counting method; type: cell-based, COS-7
T1 sequence (Q01959 whole entry): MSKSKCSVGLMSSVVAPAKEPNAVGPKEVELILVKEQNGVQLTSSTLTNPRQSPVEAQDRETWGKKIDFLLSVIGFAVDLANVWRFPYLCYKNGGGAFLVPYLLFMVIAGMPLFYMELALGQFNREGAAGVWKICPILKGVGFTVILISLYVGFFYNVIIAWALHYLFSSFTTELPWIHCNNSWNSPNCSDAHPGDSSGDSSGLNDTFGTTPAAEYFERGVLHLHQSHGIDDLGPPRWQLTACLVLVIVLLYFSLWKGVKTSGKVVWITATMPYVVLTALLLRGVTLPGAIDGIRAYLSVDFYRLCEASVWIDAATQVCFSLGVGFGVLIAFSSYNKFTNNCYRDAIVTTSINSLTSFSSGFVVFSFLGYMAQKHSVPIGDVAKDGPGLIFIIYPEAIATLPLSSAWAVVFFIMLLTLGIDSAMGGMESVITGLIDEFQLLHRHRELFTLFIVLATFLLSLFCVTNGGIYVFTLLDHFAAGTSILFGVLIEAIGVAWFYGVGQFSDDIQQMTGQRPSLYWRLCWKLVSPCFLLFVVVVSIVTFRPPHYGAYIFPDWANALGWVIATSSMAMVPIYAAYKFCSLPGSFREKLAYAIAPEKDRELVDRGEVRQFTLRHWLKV

[11] = Selectivity ratio of IC50 for inhibition of human ERG to Ki for displacement of [3H]WIN 35428 from DAT in Sprague-Dawley rat striatum membranes
[12] = Displacement of [3H]WIN35428 from DAT Y156F mutant (unknown origin) transiently expressed in COS7 cells incubated for > 90 mins by beta scintillation counting method; type: cell-based, Homo sapiens; settings: cos-7
[13] = molecular target: T1, Sodium-dependent dopamine transporter; assay: Displacement of [3H]WIN35428 from DAT (unknown origin) transiently expressed in COS7 cells incubated for > 90 mins by beta scintillation counting method; type: cell-based, COS-7
[14] = molecular target: Voltage-gated inwardly rectifying potassium channel KCNH2 (Homo sapiens, UniProt Q12809); assay: Inhibition of human ERG
Voltage-gated inwardly rectifying potassium channel KCNH2, sequence (Q12809 whole entry): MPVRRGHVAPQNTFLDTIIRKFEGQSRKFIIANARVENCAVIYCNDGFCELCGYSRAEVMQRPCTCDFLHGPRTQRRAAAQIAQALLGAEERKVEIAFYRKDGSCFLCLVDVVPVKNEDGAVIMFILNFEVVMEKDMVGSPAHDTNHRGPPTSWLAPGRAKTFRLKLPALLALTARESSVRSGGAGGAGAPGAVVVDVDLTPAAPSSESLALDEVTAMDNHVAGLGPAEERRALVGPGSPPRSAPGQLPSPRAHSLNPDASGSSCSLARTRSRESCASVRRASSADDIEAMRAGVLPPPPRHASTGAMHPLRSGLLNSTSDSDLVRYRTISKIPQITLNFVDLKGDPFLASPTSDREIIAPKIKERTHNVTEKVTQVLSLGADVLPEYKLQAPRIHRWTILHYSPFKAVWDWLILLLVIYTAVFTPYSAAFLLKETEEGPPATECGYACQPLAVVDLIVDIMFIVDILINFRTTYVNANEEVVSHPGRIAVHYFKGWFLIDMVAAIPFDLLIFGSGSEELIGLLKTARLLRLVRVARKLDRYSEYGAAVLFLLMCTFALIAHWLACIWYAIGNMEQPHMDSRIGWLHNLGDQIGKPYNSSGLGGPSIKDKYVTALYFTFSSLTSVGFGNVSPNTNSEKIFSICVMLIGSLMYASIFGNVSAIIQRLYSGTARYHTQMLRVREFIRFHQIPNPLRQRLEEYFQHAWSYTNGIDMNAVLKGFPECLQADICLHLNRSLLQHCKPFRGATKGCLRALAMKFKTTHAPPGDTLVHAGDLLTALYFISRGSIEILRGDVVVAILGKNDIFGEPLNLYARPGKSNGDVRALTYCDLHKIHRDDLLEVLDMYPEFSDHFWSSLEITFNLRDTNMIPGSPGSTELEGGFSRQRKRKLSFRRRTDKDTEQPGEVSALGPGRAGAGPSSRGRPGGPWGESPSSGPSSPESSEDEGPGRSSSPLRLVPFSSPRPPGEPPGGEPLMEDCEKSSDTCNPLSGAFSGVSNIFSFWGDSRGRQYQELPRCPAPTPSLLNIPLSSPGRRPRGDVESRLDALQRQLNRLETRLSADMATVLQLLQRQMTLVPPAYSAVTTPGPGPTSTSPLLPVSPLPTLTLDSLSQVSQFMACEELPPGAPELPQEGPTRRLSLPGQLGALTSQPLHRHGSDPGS

[15] = Stability in mouse liver microsomes at 10 uM after 60 mins in presence of NADPH by LC-MS/MS analysis; type: ADME, Microsome; settings: 1 h
[16] = Effect on locomotor activity in mouse assessed as increase in total ambulations at 3 to 56 mg/kg, ip measured during 30 mins of 2 hrs test by open field test; type: ADME, organism-based; settings: in vivo; how it was run: as §1
[17] = Half life in rat liver microsomes at 10 uM in presence of NADPH generating system by LC-MS/MS analysis; type: ADME, Microsome
[18] = Half life in mouse liver microsomes at 10 uM in presence of NADPH by LC-MS/MS analysis; type: ADME, Microsome
[19] = Effect on locomotor activity in mouse assessed as increase in total ambulations at 3 to 30 mg/kg, ip measured during 30 mins of 2 hrs test by open field test; type: ADME, organism-based; settings: in vivo; how it was run: as §1
[20] = Drug metabolism in mouse liver microsomes assessed as 1-(2-((Bis(4-fluorophenyl)methyl)thio)ethyl)-3,5-cis-dimethylpiperazine metabolite formation by HPLC/MS analysis; type: ADME, Microsome
[21] = Effect on locomotor activity in mouse assessed as increase in total ambulations at 1 to 30 mg/kg, ip measured during 30 mins of 2 hrs test by open field test; type: ADME, organism-based; settings: in vivo; how it was run: as §1

Row | Structure (SMILES) | Ki [1] [nM] | Ki [2] [nM] | Ki [6] [nM] | Ratio Ki [9] | Stability [15] | also measured
1 | C[C@H](O)CN1[C@H](C)CN(CCSC(c2ccc(F)cc2)c2ccc(F)cc2)C[C@@H]1C | 28.5 | 5.95 | 15600 |  |  | half-life at 10 µM [3]: > 40 min; remaining at 1 h, 10 µM [4]: 10%; remaining at 1 h, 10 µM [5]: > 30%; Activity [7]: Non-Toxic
2 | C[C@@H]1CN(CC[S+]([O-])C(c2ccc(F)cc2)c2ccc(F)cc2)C[C@H](C)N1CC(O)Cc1ccccc1 (some centres undefined) |  | 75.4 |  | 379 |  | Ratio Ki [8]: 5.8; remaining at 1 h, 10 µM [4]: < 10%; Ki [10]: 11.1 nM; Selectivity ratio [11]: 30; Ki [12]: 19.1 nM; Ki [13]: 3.83 nM; IC50 [14]: 91.5 nM
3 | Fc1ccc(C(SCCCN2CCN(CCCc3ccccc3)CC2)c2ccc(F)cc2)cc1 | 8.68 | 29.2 | 1060 | 122 |  | 
4 | [O-][S+](CCN1CCN(CC(O)Cc2ccc(F)cc2)CC1)C(c1ccc(F)cc1)c1ccc(F)cc1 (centres undefined) | 1.29 | 73.7 | 12300 | 9540 | Unstable | 
5 | C[C@@H]1CN(CCSC(c2ccc(F)cc2)c2ccc(F)cc2)C[C@H](C)N1C[C@@H](C)O | 39.4 | 2.19 | 19800 |  |  | half-life at 10 µM [3]: > 40 min; remaining at 1 h, 10 µM [4]: 30%; remaining at 1 h, 10 µM [5]: > 30%; Activity [7]: Non-Toxic
6 | [O-][S+](CCN1CCN(C[C@H](O)Cc2ccccc2)CC1)C(c1ccc(F)cc1)c1ccc(F)cc1 (some centres undefined) | 3.63 | 331 | 18700 | 5150 | Unstable | 
7 | [O-][S+](CCCN1CCN(CCCc2ccccc2)CC1)C(c1ccc(F)cc1)c1ccc(F)cc1 (centres undefined) | 40.3 | 39.4 | 1100 | 27 | Unstable | 
8 | C[C@H](O)CN1CCN(CCSC(c2ccc(F)cc2)c2ccc(F)cc2)CC1 | 37.9 | 2.58 | 3940 | 104 |  | 
9 | CC(O)CN1CCC2(CCN(CC[S+]([O-])C(c3ccc(F)cc3)c3ccc(F)cc3)CC2)C1 (centres undefined) |  | 65.1 |  | 1.4 |  | 
10 | OC(Cc1ccc(F)cc1)CN1CCN(CCSC(c2ccc(F)cc2)c2ccc(F)cc2)CC1 (centres undefined) | 1.72 | 29.4 | 1370 | 796 | Unstable | 
11 | C[C@H](O)CN1CCN(CC[S+]([O-])C(c2ccc(F)cc2)c2ccc(F)cc2)CC1 (some centres undefined) | 536 | 284 | 200000 |  | Stable | 
12 | CC(O)CN1[C@H](C)CN(CC[S+]([O-])C(c2ccc(F)cc2)c2ccc(F)cc2)C[C@@H]1C (some centres undefined) |  | 315 |  | 78 |  | Ratio Ki [8]: 7.5; remaining at 1 h, 10 µM [4]: 30 to 44%; Ki [10]: 552 nM; Ki [12]: 3030 nM; Ki [13]: 406 nM; IC50 [14]: 7300 nM
13 | O[C@@H](Cc1ccccc1)CN1CCN(CCSC(c2ccc(F)cc2)c2ccc(F)cc2)CC1 | 1.53 | 7.72 | 1390 | 908 | Unstable | 
14 | OC(CN1CCC2(CCN(CCSC(c3ccc(F)cc3)c3ccc(F)cc3)CC2)C1)c1ccccc1 (centres undefined) | 127 | 45.5 |  | 1 |  | Ratio Ki [8]: 2.3; remaining at 1 h, 10 µM [4]: 30 to 44%; Ki [10]: 268 nM; Selectivity ratio [11]: 13; Ki [12]: 239 nM; Ki [13]: 104 nM
15 | O=C(CCc1ccccc1)N1CCN(CCSC(c2ccc(F)cc2)c2ccc(F)cc2)CC1 | 2830 | 294 | 2540 | 0.9 |  | 
16 | CCC(=O)N1CCN(CCSC(c2ccc(F)cc2)c2ccc(F)cc2)CC1 | 5080 | 33.2 | 2490 | 0.5 |  | 

Row | Structure (SMILES) | Ki [1] [nM] | Ki [2] [nM] | Ki [6] [nM] | Ratio Ki [9] | Stability [15] | also measured
17 | O[C@H](Cc1ccccc1)CN1CCN(CCSC(c2ccc(F)cc2)c2ccc(F)cc2)CC1 | 3.93 | 23.6 | 813 | 207 | Unstable | 
18 | C[C@@H]1CN(CCSC(c2ccc(F)cc2)c2ccc(F)cc2)C[C@H](C)N1 | 92.3 | 111 | 13100 | 141 |  | 
19 | C[C@@H](O)CN1CCN(CC[S+]([O-])C(c2ccc(F)cc2)c2ccc(F)cc2)CC1 (some centres undefined) | 782 | 902 | 81500 |  | Stable | 
20 | CC(O)CN1CCN(CC[S+]([O-])C(c2ccc(F)cc2)c2ccc(F)cc2)CC1 (centres undefined) |  |  |  |  |  | Activity [16]: Non-Toxic; half-life at 10 µM [17]: 126 min; half-life at 10 µM [18]: 126 min
21 | [O-][S+](CCN1CCN(C[C@@H](O)Cc2ccccc2)CC1)C(c1ccc(F)cc1)c1ccc(F)cc1 (some centres undefined) | 1.34 | 27.4 | 21300 | 15900 | Unstable | 
22 | OC(Cc1ccc(C(F)(F)F)cc1)CN1CCN(CCSC(c2ccc(F)cc2)c2ccc(F)cc2)CC1 (centres undefined) | 23.4 | 187 | 4480 | 191 |  | 
23 | C[C@@H](O)CN1CCN(CCSC(c2ccc(F)cc2)c2ccc(F)cc2)CC1 | 73.2 | 3.03 | 2840 | 40 |  | 
24 | COC(=O)[C@H]1[C@@H](OC(=O)c2ccccc2)C[C@@H]2CC[C@H]1N2C [COCAINE] |  |  |  |  |  | Activity [19]: Toxic
25 | COc1ccc(CC(O)CN2CCN(CC[S+]([O-])C(c3ccc(F)cc3)c3ccc(F)cc3)CC2)cc1 (centres undefined) | 3.01 | 31.8 | 14600 | 4850 | Unstable | 
26 | [O-][S+](CCN1CCN(CC(O)Cc2ccc(C(F)(F)F)cc2)CC1)C(c1ccc(F)cc1)c1ccc(F)cc1 (centres undefined) | 11.7 | 147 | 11600 | 991 | Unstable | 
27 | CC(=O)CN1CCN(CCSC(c2ccc(F)cc2)c2ccc(F)cc2)CC1 | 182 | 1.08 | 17400 | 96 |  | 
28 | CC(O)CN1CCN(CCSC(c2ccc(F)cc2)c2ccc(F)cc2)CC1 (centres undefined) |  |  |  |  |  | half-life at 10 µM [17]: 14 min
29 | CC(O)CN1[C@H](C)CN(CCSC(c2ccc(F)cc2)c2ccc(F)cc2)C[C@@H]1C (mixture of isomers) | 23.1 | 5.62 |  |  |  | t1/2 ([3]; microsomes, 1 h, 10 µM): > 40 min; Drug metabolism [20]: Metabolite_Detected; remaining at 1 h, 10 µM [4]: < 10%; remaining at 1 h, 10 µM [5]: > 30%; Ki [10]: 100 nM; Ki [13]: 58.3 nM; Activity [21]: Non-Toxic; IC50 [14]: 635 nM; half-life at 10 µM [18]: 20 min
30 | C[C@@H]1CN(CCSC(c2ccc(F)cc2)c2ccc(F)cc2)C[C@H](C)N1CC(O)Cc1ccccc1 (some centres undefined) |  | 15.2 |  | 805 |  | 
31 | COc1ccc(CC(O)CN2CCN(CCSC(c3ccc(F)cc3)c3ccc(F)cc3)CC2)cc1 (centres undefined) | 1.91 | 9.65 | 1420 | 743 |  | 
